Test results reported in ChEMBL document CHEMBL1127851, “Synthesis and biological properties of 5-o-carboranyl-1-(2-deoxy-2-fluoro-beta-D-arabinofuranosyl)uracil” (J Med Chem, 1994).

Columns and labels:
Mus musculus [1] = test: Percentage of weight gained or lost in 4th week in normal swiss mice at a dose of 30 mg/kg/day; assay type: functional
In short: (§1)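 Female Swiss mice, 6 weeks old, 5 per group. Given 30 mg/kg/day ip in sterile DMSO (0.1 mL) once daily for 6 days. DMSO and water controls. Weighed twice weekly for 28 days. Survival recorded at week 4.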

Mus musculus [2] = test: Percentage of weight gained or lost in 1 week in normal swiss mice at a dose of 30 mg/kg/day; assay type: functional; in short: as §1
Mus musculus [3] = test: Percentage of weight gained or lost in 2nd week in normal swiss mice at a dose of 30 mg/kg/day; assay type: functional; in short: as §1
Mus musculus [4] = test: Percentage of weight gained or lost in 3rd week in normal swiss mice at a dose of 30 mg/kg/day; assay type: functional; in short: as §1
Mus musculus [5] = species: Mus musculus; test: Number of animals survived when the compound was tested at a dose of 30 mgkg/day in 5 Swiss mice; assay type: functional; in short: as §1
[6] = Compound was tested for inhibitory activity against erythroid (BFU-E) progenitor cells; assay type: functional, Homo sapiens
In short: (§2)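 Human bone marrow aspirated from healthy donors and heparinized. Mononuclear cells isolated on Ficoll-Hypaque, washed twice in HBSS; viability >98% by trypan blue. Bilayer soft agar or methyl cellulose culture at 0.1–100 μM. After 14 days at 37 °C in 5% CO2, colonies of ≥50 cells counted; % of control. Three donors, each in triplicate.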

CFU-GM = test: Compound was tested for inhibitory activity against human myeloid cells (CFU-GM); assay type: functional, cell-based; in short: as §2
PBMC [7] = test: Antiviral activity against HIV-1 strain LAI in PBM cells on day 6; assay type: functional, cell-based; conditions: Homo sapiens, 144 h
In short: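 HIV-1 (strain […] per footnote) in human PBM cells, acutely infected. Compounds from 40 mM DMSO stocks, diluted to test concentrations. EC50 from concentration-response curve by Chou–Talalay median-effect method. Replicate assays, variability under 15%.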

PBMC [8] = test: Cytotoxic concentration against PBM cells was determined on day 6; assay type: functional, cell-based; conditions: Homo sapiens, 144 h
In short: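 Cytotoxicity in human PBM, CEM and Vero cells, compounds diluted from 40 mM DMSO stocks. IC50 from the concentration-response curve by Chou–Talalay median-effect method. Replicate assays, variability under 15%.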

Vero = test: Antiviral activity against HSV-1 strain F in Vero cells on day 2; assay type: functional, cell-based; conditions: Chlorocebus sabaeus, 48 h
In short: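 Plaque reduction assay in Vero cells infected with HSV-1 strain F. […], diluted from 40 mM DMSO stocks. EC50 by Chou–Talalay median-effect analysis of the concentration-response curve. Replicate assays.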

Row | IC50 [6] [nM] | IC50 (CFU-GM) [nM] | SMILES | Weight gain or loss (Mus musculus [1]) [%] | Weight gain or loss (Mus musculus [2]) [%] | Weight gain or loss (Mus musculus [3]) [%] | Weight gain or loss (Mus musculus [4]) [%] | No. of animals survived (Mus musculus [5]) | EC50 (PBMC [7]) [nM] | IC50 (PBMC [8]) [nM] | EC50 (Vero) [nM]
1 |  |  | C[S+](C)[O-] [DIMETHYL SULFOXIDE] | 10 | -0.9 | 3 | 6.3 | 5 |  |  | 
2 | 600 | 1500 | Cc1cn([C@H]2C[C@H](N=[N+]=[N-])[C@@H](CO)O2)c(=O)[nH]c1=O [ZIDOVUDINE] |  |  |  |  |  | 4 | > 100000 | > 50000
